EPA's CvTdb concentration-time database

Columns and labels:
Rat [1] = assay: concentration in plasma after dosing; conditions: 5 min; dosed: Wyeth-14643; 2.0 mg/kg; oral; Male; Sprague-Dawley
Rat [2] = assay: concentration in heart after dosing; conditions: 2 h; dosed: Bis 2-Chloroethoxy Methane; 20 mg/kg; iv; Female; F344
Rat [3] = assay: concentration in plasma after dosing; conditions: 4 h; dosed: Bis 2-Chloroethoxy Methane; 20 mg/kg; iv; Female; F344
Rat [4] = assay: concentration in liver after dosing; conditions: 20 min; dosed: Bis 2-Chloroethoxy Methane; 20 mg/kg; iv; Female; F344
Rat [5] = assay: concentration in thymus after dosing; conditions: 1 h; dosed: Bis 2-Chloroethoxy Methane; 20 mg/kg; iv; Female; F344
Rat [6] = assay: concentration in liver after dosing; conditions: 1 h; dosed: Bis 2-Chloroethoxy Methane; 20 mg/kg; iv; Female; F344
Rat [7] = assay: concentration in liver after dosing; conditions: 3 h; dosed: Fluorotelomer alcohol 8+2; 80 mg/kg; oral; Female; Harlan Sprague Dawley
Rat [8] = assay: concentration in brain after dosing; conditions: 1 h; dosed: Fluorotelomer alcohol 8+2; 24 mg/kg; oral; Male; Harlan Sprague Dawley
Rat [9] = assay: concentration in brain after dosing; conditions: 6 h; dosed: Fluorotelomer alcohol 8+2; 80 mg/kg; oral; Female; Harlan Sprague Dawley
Rat [10] = assay: concentration in plasma after dosing; conditions: dosed: Fluorotelomer alcohol 8+2, 12 mg/kg, iv, Male, F344
Rat [11] = assay: concentration in brain after dosing; conditions: 3 h; dosed: Fluorotelomer alcohol 8+2; 80 mg/kg; oral; Female; Harlan Sprague Dawley
Rat [12] = assay: concentration in plasma after dosing; conditions: dosed: Fluorotelomer alcohol 8+2, 12 mg/kg, iv, Male, F344; remark: listed apart in the source
Rat [13] = assay: concentration in kidney after dosing; conditions: 3 h; dosed: Fluorotelomer alcohol 8+2; 80 mg/kg; oral; Female; Harlan Sprague Dawley
Rat [14] = assay: concentration in plasma after dosing; conditions: 10 min; dosed: Di-n-butyl phthalate; 20 mg/kg; iv; Male; Sprague-Dawley
Rat [15] = assay: concentration in plasma after dosing; conditions: 10 h; dosed: Di-n-butyl phthalate; 50 mg/kg; oral; Male; Sprague-Dawley
Rat [16] = assay: concentration in plasma after dosing; conditions: dosed: Perfluorodecanoic acid, 2 mg/kg, iv, Male, F344
Rat [17] = assay: concentration in plasma after dosing; conditions: dosed: Perfluorodecanoic acid, 2 mg/kg, oral, Male, Harlan Sprague Dawley
Rat [18] = assay: concentration in kidney after dosing; conditions: 1 h; dosed: Perfluorodecanoic acid; 10 mg/kg; oral; Male; Harlan Sprague Dawley
Rat [19] = assay: concentration in plasma after dosing; conditions: dosed: Perfluorodecanoic acid, 2 mg/kg, oral, Male, Harlan Sprague Dawley; remark: listed apart in the source
Rat [20] = assay: concentration in liver after dosing; conditions: 3360 h; dosed: Perfluorodecanoic acid; 10 mg/kg; oral; Female; Harlan Sprague Dawley
Rat [21] = assay: concentration in plasma after dosing; conditions: 9 h; dosed: Primidone; 130 mg/kg; oral; Male; F344
Rat [22] = assay: concentration in liver after dosing; conditions: 6.667 h; dosed: Thiodiglycolic Acid; 20 mg/kg; iv; Female; Harlan Sprague Dawley
Rat [23] = assay: concentration in liver after dosing; conditions: 3 h; dosed: Thiodiglycolic Acid; 20 mg/kg; iv; Female; Harlan Sprague Dawley
Rat [24] = assay: concentration in heart after dosing; conditions: 1 h; dosed: Thiodiglycolic Acid; 20 mg/kg; iv; Female; Harlan Sprague Dawley
Rat [25] = assay: concentration in heart after dosing; conditions: 6.667 h; dosed: Thiodiglycolic Acid; 20 mg/kg; iv; Female; Harlan Sprague Dawley
Rat [26] = assay: concentration in plasma after dosing; conditions: 40 min; dosed: dichloroacetic acid; 40 mg/kg; oral; Female; Harlan Sprague Dawley
Rat [27] = assay: concentration in plasma after dosing; conditions: 10 min; dosed: dichloroacetic acid; 10 mg/kg; iv; Male; F344
Rat [28] = assay: concentration in plasma after dosing; conditions: dosed: dichloroacetic acid, 100 mg/kg, oral, Male, F344
Rat [29] = assay: concentration in plasma after dosing; conditions: 40 min; dosed: dichloroacetic acid; 40 mg/kg; oral; Female; Harlan Sprague Dawley; remark: listed apart in the source
human = assay: amount in urine after dosing (mg cumulative excretion); conditions: dosed: trichloroethylene, inhalation, duration: 8 hr
Procedure, shortened: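 A PubMed search, classifier screening and manual review identified published in vivo toxicokinetic studies, which together with two structured collections supplied concentration-versus-time and amount-versus-time points. Points were mostly digitised from plot screenshots with WebPlotDigitizer, otherwise copied from tables. Dose, route, subject details and medium were hand-curated from each paper, and sampling and analytical methods are those of the sources, often unreported.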

Cc1cccc(Nc2cc(Cl)nc(SCC(=O)O)n2)c1C
Conditions | concentration in plasma [ng/mL]
Rat [1] | 405

ClCCOCOCCCl [Bis 2-Chloroethoxy Methane]
Conditions | concentration in heart [ng/g] | concentration in liver [ng/g] | concentration in plasma [ng/mL] | concentration in thymus [ng/g]
Rat [2] | 247 | – | – | –
Rat [3] | – | – | 86.2 | –
Rat [4] | – | 1330 | – | –
Rat [5] | – | – | – | 2300
Rat [6] | – | 610 | – | –

OCCC(F)(F)C(F)(F)C(F)(F)C(F)(F)C(F)(F)C(F)(F)C(F)(F)C(F)(F)F [Fluorotelomer alcohol 8+2]
Conditions | concentration in brain [ng/g] | concentration in kidney [ng/g] | concentration in liver [ng/g]
Rat [7] | – | – | 13000
Rat [8] | 2020 | – | –
Rat [9] | 1310 | – | –
Rat [11] | 7770 | – | –
Rat [13] | – | 4360 | –

concentration in plasma [ng/mL]
Conditions | 0.25 h | 1 h | 6 h | 24 h
Rat [10] | – | 662 | 38.1 | –
Rat [12] | 1430 | – | – | 10.2

CCCCOC(=O)c1ccccc1C(=O)O [Mono-n-butyl phthalate]
Conditions | concentration in plasma [ng/mL]
Rat [14] | 31200
Rat [15] | 797

O=C(O)C(F)(F)C(F)(F)C(F)(F)C(F)(F)C(F)(F)C(F)(F)C(F)(F)C(F)(F)C(F)(F)F [Perfluorodecanoic acid]
Conditions | concentration in plasma [ng/mL]
Rat [16], 5 min | 7460
Rat [16], 192 h | 3420
Rat [16], 2520 h | 283
Rat [17], 0.5 h | 1690
Rat [17], 24 h | 6460
Rat [17], 1848 h | 968
Rat [19], 1 h | 4920
Rat [19], 192 h | 5100
Rat [19], 2520 h | 882

Conditions | concentration in kidney [ng/g] | concentration in liver [ng/g]
Rat [18] | 8630 | –
Rat [20] | – | 6380

CCC1(c2ccccc2)C(=O)NC(=O)NC1=O [Phenobarbital]
Conditions | concentration in plasma [ng/mL]
Rat [21] | 9740

O=C(O)CSCC(=O)O [Thiodiglycolic Acid]
Conditions | concentration in heart [ng/g] | concentration in liver [ng/g]
Rat [22] | – | 7630
Rat [23] | – | 94200
Rat [24] | 1530 | –
Rat [25] | 262 | –

O=C(O)C(Cl)Cl [dichloroacetic acid]
Conditions | concentration in plasma [ng/mL]
Rat [26] | 10700
Rat [27] | 8110
Rat [29] | 10600

Rat [28]
Conditions | concentration in plasma [ng/mL]
4 h | 25900
10 min | 8230

O=C(O)C(Cl)(Cl)Cl [trichloroacetic acid]
human
Conditions | amount in urine
7.504 h, 97 ppm | 6.26
7.706 h, 97 ppm | 3.69
10.24 h, 54 ppm | 5.68
11.01 h, 54 ppm | 9.23
23.46 h, 97 ppm | 32.7
23.84 h, 97 ppm | 36.5
24.26 h, 54 ppm | 25.8
24.54 h, 54 ppm | 30.2
47.49 h, 97 ppm | 113
47.71 h, 97 ppm | 101
48.03 h, 54 ppm | 88.6
48.27 h, 54 ppm | 72
70.31 h, 97 ppm | 166
70.67 h, 97 ppm | 141
71.68 h, 54 ppm | 124
71.91 h, 54 ppm | 110
95.13 h, 97 ppm | 201
95.58 h, 54 ppm | 177
95.7 h, 97 ppm | 168
96.05 h, 54 ppm | 145
119.2 h, 97 ppm | 224
119.67 h, 97 ppm | 190
119.76 h, 54 ppm | 194
119.83 h, 54 ppm | 164
142.97 h, 97 ppm | 249
143.27 h, 97 ppm | 206
143.82 h, 54 ppm | 178
143.83 h, 54 ppm | 217
167.26 h, 97 ppm | 260
167.56 h, 97 ppm | 217
167.82 h, 54 ppm | 232
168.41 h, 54 ppm | 188
191.33 h, 54 ppm | 199
191.56 h, 97 ppm | 269
191.61 h, 54 ppm | 245
191.66 h, 97 ppm | 224
